From ChEMBL document CHEMBL1154900, “Modified phenazines from an Indonesian Streptomyces sp” (2010) come the findings set out here.

Activity calls are given as the source filed them. The calls are words filed in the database; no cut-off is given here.

Assay [1] deals with Pseudomonas aeruginosa. As to the kind of experiment: Antibacterial activity against Pseudomonas aeruginosa at 56 ug/disk by agar diffusion method. Type of assay: functional, organism-based. In outline: (§1)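 Disk agar diffusion screen. Each sample was loaded per disk at the stated amount, either 14 µg/disk or 24 and 56 µg/disk. All six organisms were tested in one panel: S. aureus, B. subtilis, E. coli, P. aeruginosa, the fungus M. miehei and the yeast C. albicans.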
(In agar diffusion tests the substance spreads into inoculated agar from a disc or well.)

In assay [2] the test system is Candida albicans. As to the kind of experiment: Antifungal activity against Candida albicans at 24 ug/disk by agar diffusion method. Type of assay: functional, organism-based. In outline:
as §1

The subject of assay [3] is Staphylococcus aureus. As to the kind of experiment: Antibacterial activity against Staphylococcus aureus at 56 ug/disk by agar diffusion method. Type of assay: functional, organism-based. In outline:
as §1

Assay [4] relates to Escherichia coli. Description: Antibacterial activity against Escherichia coli at 56 ug/disk by agar diffusion method. The assay is classed as functional, organism-based. In outline: as §1
Assay [5] deals with Bacillus subtilis. Description: Antibacterial activity against Bacillus subtilis at 56 ug/disk by agar diffusion method. The assay is classed as functional, organism-based. In outline:
as §1

Assay [6] has as its system Bacillus subtilis. As to the kind of experiment: Antibacterial activity against Bacillus subtilis at 24 ug/disk by agar diffusion method. The assay is classed as functional, organism-based. In outline: as §1
Assay [7] relates to Rhizomucor miehei. Description: Antifungal activity against Mucor miehei at 56 ug/disk by agar diffusion method. The assay is classed as functional, organism-based. In outline:
as §1

Assay [8] deals with Pseudomonas aeruginosa. Description: Antibacterial activity against Pseudomonas aeruginosa at 24 ug/disk by agar diffusion method. The assay is classed as functional, organism-based. In outline: as §1
The subject of assay [9] is Rhizomucor miehei. Description: Antifungal activity against Mucor miehei at 24 ug/disk by agar diffusion method. The assay is classed as functional, organism-based. In outline:
as §1

Assay [10] relates to Staphylococcus aureus. Description: Antibacterial activity against Staphylococcus aureus at 24 ug/disk by agar diffusion method. Type of assay: functional. In outline: as §1
Assay [11] deals with Escherichia coli. As to the kind of experiment: Antibacterial activity against Escherichia coli at 24 ug/disk by agar diffusion method. The assay is classed as functional, organism-based. In outline: as §1
For assay [12], the system named is Candida albicans. As to the kind of experiment: Antifungal activity against Candida albicans at 56 ug/disk by agar diffusion method. The assay is classed as functional, organism-based. In outline:
as §1

With `CCC(=O)C(C)C(=O)C1(C)Cc2ccc(OC)c3c2N(C1=O)c1cccc(C(=O)O)c1N3` (centres undefined), the outcome with Pseudomonas aeruginosa [1], in the assay on Candida albicans [2], with Staphylococcus aureus [3], in the assay with Escherichia coli [4], in the assay on Bacillus subtilis [5] and with Bacillus subtilis [6] was inactive. The result with Rhizomucor miehei [7], in the assay with Pseudomonas aeruginosa [8], in the assay on Rhizomucor miehei [9], in the assay with Staphylococcus aureus [10], in the assay with Escherichia coli [11] and in the assay with Candida albicans [12] was inactive.
As for `CCC(=O)C(C)C(=O)C(C)(Cc1ccc(OC)c2nc3c(C(=O)O)cccc3nc12)C(=O)OC` (centres undefined), the result in the assay with Pseudomonas aeruginosa [1], in the assay with Candida albicans [2], in the assay with Staphylococcus aureus [3], in the assay with Escherichia coli [4], in the assay with Bacillus subtilis [5] and in the assay with Bacillus subtilis [6] was inactive. Moreover, the outcome with Rhizomucor miehei [7], in the assay on Pseudomonas aeruginosa [8], in the assay with Rhizomucor miehei [9] and with Candida albicans [12] was inactive. In addition, in the assay with Staphylococcus aureus [10] (read-out: IZ), the zone of inhibition at 24 µg/disc turned out to be 14 mm. In the assay on Escherichia coli [11], the “inhibition zone (IZ)” value was “inactive”.
